Experiments:
[1] = folding enthalpy; higher = less favourable; fluorescence melt of hairpins on a sequencing array, two-state fit; conditions: sodium 0.088 M
How it was run: (§1)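 Melting temperature and folding enthalpy were derived from bootstrapped two-state fits. The fitted temperatures were raised by 9.35 °C to agree with UV melts, and four replicates were combined by inverse variance. The underlying data were Cy3 fluorescence images of library hairpins, with annealed Cy3 and quencher oligos, on a sequenced MiSeq flow cell in 50 mM Na-HEPES pH 8.0, 25 mM NaCl, taken in 2.5 °C steps up to 60 °C, normalised to pre-quench Cy3 and to control constructs.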

[2] = melting temperature; fluorescence melt of hairpins on a sequencing array, two-state fit, raised by 9.35 °C to match UV melts; conditions: sodium 0.088 M
How it was run: as §1

Sequence	folding enthalpy [1]	Tm [2]
GGCGTGACGAAAGTCGCC (((..(((....))))))	-21.1 kcal/mol	57.5 °C
GACGACCGAAAGGTGTC (((.(((....))))))	-26.5 kcal/mol	52.2 °C
GATCGTGAAGACGATC ((((((....))))))	-31.5 kcal/mol	57 °C
GTGAGGCCGAAAGGCCAC (((..(((....))))))	-11.7 kcal/mol	50.3 °C
GAATGAGGAAACTCGTTC (((.(((....))).)))	-32.3 kcal/mol	43.9 °C
GGTCGTCGAAAGACAACC (((.(((....))).)))	-26.1 kcal/mol	48.9 °C
GGCCCCGAAAGGGATGCC ((((((....)))..)))	-22.2 kcal/mol	56.8 °C
GTGAGCGAAAGCTAACAC ((((((....)))..)))	-15.4 kcal/mol	44 °C
GCGACCTATCGC ((((....))))	-28.4 kcal/mol	49.3 °C
GATCTCTGCTGAGATC ((((((....))))))	-45.9 kcal/mol	53.7 °C
GACGTGGCGAAAGCCGTC (((..(((....))))))	-16.5 kcal/mol	50.4 °C
GAATTGCGAAAGCACTTC (((.(((....))).)))	-21.1 kcal/mol	40.7 °C
GTGTCCGAAAGGAGGCAC ((((((....)))..)))	-20.6 kcal/mol	39.5 °C
GATCTCCCGTGAGATC ((((((....))))))	-35.4 kcal/mol	52.5 °C
GTGATGGGAAACTGTCAC ((((..(....)..))))	-32.5 kcal/mol	39.1 °C
GCCTGGCGAAAGCACGGC (((..((....))..)))	-24.3 kcal/mol	59.1 °C
GCTGTGCGAAAGCAAGC (((.(((....))))))	-21.5 kcal/mol	51.8 °C
GGCAGCGGAAACACTGCC (((((.(....).)))))	-41 kcal/mol	55.1 °C
GCTCCCGGAAACGAGAGC ((((.((....)).))))	-36.5 kcal/mol	49.2 °C
GGTTCGCCGAAAGGCACC (((..(((....))))))	-8.49 kcal/mol	30.1 °C
TGTAAGAAATTACA (((((....)))))	-7.98 kcal/mol	20.6 °C
GGTTCTGGAAACGGAACC (((((.(....).)))))	-45 kcal/mol	52.3 °C
GTCGTCGAAAGACGGAC ((((((....))).)))	-13.6 kcal/mol	56.2 °C
GTGGACGAAAGTCTGCAC ((((((....)))..)))	-15.7 kcal/mol	40.6 °C

Sequence	folding enthalpy [1]	Tm [2]
GATCTCACCGAGATC ((((((...))))))	-36.5 kcal/mol	55.2 °C
GGTAGTGGAAACACCACC (((.(((....))).)))	-20.8 kcal/mol	40 °C
GTTGGGGGAAACCTCAGC (.((.((....)).)).)	-17.4 kcal/mol	31 °C
GCGGTCGAAAGACGTCGC ((((((....)))..)))	-23.7 kcal/mol	50.5 °C
GCTGCCGAAAGGCACAGC ((((((....)))..)))	-13.4 kcal/mol	48.2 °C
CGATCGGAAACGATATCG ((((((....)))..)))	-18.4 kcal/mol	35.5 °C
GAGCAGAAATGCTC (((((....)))))	-29.8 kcal/mol	53.6 °C
GATCCCCAGGGGGATC ((((((....))))))	-29 kcal/mol	65.5 °C
GCATGGCGAAAGCATTGC (((..((....))..)))	-20 kcal/mol	49.6 °C
GGAAAACCGAAAGGTTCC (((..(((....))))))	-13.8 kcal/mol	35.8 °C
GGCCAGTCGAAAGACGCC (((..(((....))))))	-18.2 kcal/mol	50.1 °C
GTGAGCGAAAGCTAGCAC ((((((....)))..)))	-11.4 kcal/mol	40.4 °C
GATCAATAATTGATC ((((((...))))))	-23.8 kcal/mol	40.3 °C
GATCCCCAAGGGATC ((((((...))))))	-30.9 kcal/mol	58.9 °C
GAGCGTGGAAACATGCTC ((((.((....)).))))	-55.5 kcal/mol	55 °C
GAATTACGAAAGTATTTC (((.(((....))).)))	-19.6 kcal/mol	35.2 °C
GATCAAACTGTTGATC ((((((....))))))	-25.7 kcal/mol	41 °C
GGTTAGGGAAACCTAGCC ((.((((....)))).))	-27.2 kcal/mol	46.3 °C
GAAACCGAAAGGTATTTC ((((((....)))..)))	-12.4 kcal/mol	26.6 °C
GGGGACGAAAGTCCACCC ((((((....)))..)))	-11.2 kcal/mol	55.2 °C
GCATTCTCGAAAGAGTGC (((..(((....))))))	-24.3 kcal/mol	40.9 °C
GATCACACAGTGATC ((((((...))))))	-38.1 kcal/mol	58.8 °C
GTAAGACCGAAAGGTTAC (((..(((....))))))	-13.8 kcal/mol	30.3 °C
GCTCTTTCGAAAGAAAGC (((..(((....))))))	-13.4 kcal/mol	32.5 °C

Sequence	folding enthalpy [1]	Tm [2]
GCCATCCGAAAGGACGGC (((.(((....))).)))	-40.2 kcal/mol	55.7 °C
GCCCGAGGAAACTCGGAC (.(((((....))))).)	-13.1 kcal/mol	48.4 °C
GCCGACGAAAGTCCGGC ((((((....))).)))	-31.1 kcal/mol	61.2 °C
GGTGGAGGAAACTCCGTC (..((((....))))..)	-15.4 kcal/mol	37.8 °C
CGCTTGAAAAAGCG (((((....)))))	-23.3 kcal/mol	58.2 °C
GGAAGTCGAAAGACTCC (((.(((....))))))	-17.9 kcal/mol	53 °C
GCGTGACGAAAGTCTCGC (((.(((....))).)))	-39.4 kcal/mol	67.7 °C
GTGGCGGGAAACCGCTAC ((.((((....)))).))	-19.3 kcal/mol	58.3 °C
CGACCGGAAACGGGGTCG ((((((....)))..)))	-28.8 kcal/mol	48.6 °C
GGAAAGCCGAAAGGCTCC (((..(((....))))))	-11.2 kcal/mol	42.2 °C
GCCAAGGCGAAAGCCGGC (((..(((....))))))	-15.7 kcal/mol	65.8 °C
ACGTTGAAAAACGT (((((....)))))	-20.2 kcal/mol	47.1 °C
GATCCGGCACCGGATC ((((((....))))))	-44 kcal/mol	63.8 °C
GGGTGCACGAAAGTGCCC (((..(((....))))))	-12.9 kcal/mol	52.6 °C
GCCGTCGAAAGACAGGC ((((((....))).)))	-27 kcal/mol	65.2 °C
GCCTCACGAAAGTGCGGC (((.(((....))).)))	-43.1 kcal/mol	57.7 °C
CACTGGAAACAGTG (((((....)))))	-26.7 kcal/mol	50.7 °C
GATCGGATACCCGATC ((((((....))))))	-40.3 kcal/mol	56.6 °C
GATCCCCCATGGGATC ((((((....))))))	-36.5 kcal/mol	59.9 °C
GATCACCACGTGATC ((((((...))))))	-38.5 kcal/mol	58.9 °C
GATCCTCCCAGGATC ((((((...))))))	-35.8 kcal/mol	55.7 °C
GTCTGGGGAAACCTAGGC (.((.((....)).)).)	-19.8 kcal/mol	34.8 °C
GCAAGGACGAAAGTCTGC (((..(((....))))))	-17.5 kcal/mol	44.6 °C
GACAAACGAAAGTTGTC (((.(((....))))))	-29.1 kcal/mol	48.2 °C

Sequence	folding enthalpy [1]	Tm [2]
GATCTGGGGCAGATC ((((((...))))))	-29.4 kcal/mol	46.5 °C
GATCCCTTCCGGGATC ((((((....))))))	-35.3 kcal/mol	59.5 °C
GATCAGAGGCCTGATC ((((((....))))))	-34.6 kcal/mol	48.5 °C
GAGTGCGAAAGCAAACTC ((((((....)))..)))	-20.8 kcal/mol	47.2 °C
GCCCCGCGAAAGCTAGGC (((..((....))..)))	-18.7 kcal/mol	45 °C
GAGAACGAAAGTTCCCTC ((((((....)))..)))	-14 kcal/mol	38.9 °C
GCGGATTGCCGC ((((....))))	-11.3 kcal/mol	53.7 °C
GATCTGTCCTCAGATC ((((((....))))))	-46.8 kcal/mol	51 °C
GGCCTACGAAAGTACGCC (((.(((....))).)))	-26.4 kcal/mol	47.4 °C
GATCGACTCCTCGATC ((((((....))))))	-38.6 kcal/mol	51.6 °C
GAGCACGAAAGTGACTC ((((((....))).)))	-19.5 kcal/mol	47.3 °C
GACACTCCGAAAGGAGTC (((..(((....))))))	-7.77 kcal/mol	32 °C
GGTAAAGGAAACTTTATC (.(((((....))))).)	-18.7 kcal/mol	30.5 °C
GATCCCGAAAGGGAATC ((((((....))).)))	-14.5 kcal/mol	49.6 °C
GCCCGCGGAAACACGGGC (((((.(....).)))))	-47.9 kcal/mol	62.9 °C
GTAAATGGAAACGTTTAC (((((.(....).)))))	-32.9 kcal/mol	35 °C
GATCTCACAGGAGATC ((((((....))))))	-34 kcal/mol	51.7 °C
GCCCACGGAAACACGGGC ((((..(....)..))))	-24.4 kcal/mol	46.5 °C
GCTACGACGAAAGTCAGC (((..(((....))))))	-17 kcal/mol	37 °C
GATCACGTCCGTGATC ((((((....))))))	-41.6 kcal/mol	61.1 °C
GATCCACTCTGGATC ((((((...))))))	-36.5 kcal/mol	52.4 °C
